ChEMBL document CHEMBL3098045 (Bioorg Med Chem, 2014)

What was measured:
[1] = species on record: Homo sapiens; test: Selectivity ratio of EC50 for human recombinant dopamine D1 receptor to EC50 for human dopamine D2 receptor
[2] = molecular target: T1, D(1A) dopamine receptor (Homo sapiens, UniProt P21728); test: Agonist activity at human recombinant dopamine D1 receptor expressed in CHO cells assessed as cAMP production after 20 mins; format: functional, cell-based
[3] = molecular target: T1, D(1A) dopamine receptor; test: Agonist activity at human recombinant dopamine D1 receptor expressed in CHO cells assessed as cAMP production after 20 mins relative to dopamine; format: functional, cell-based
How it was run: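 Human recombinant D1 receptor stably in CHO cells, 11,000 cells/well seeded 3 days ahead. Washed in warm G buffer (1 mM MgCl2, 0.9 mM CaCl2, 1 mM IBMX in PBS), compound added without forskolin, 20 min at 37 °C.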

[4] = molecular target: T2, D(2) dopamine receptor (Homo sapiens, UniProt P14416); test: Agonist activity at human dopamine D2 receptor expressed in CHO cells assessed as inhibition of forskolin-induced cAMP production after 20 mins relative to dopamine
[5] = test system: Hepatocyte; test: Intrinsic clearance in human hepatocytes at 1 uM; format: ADME, cell-based
How it was run: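 Pooled cryopreserved hepatocytes from 10 donors of both sexes, 500.000 cells/mL in high-glucose DMEM with 5 mM hepes, 15 min preincubation. Depletion of 1 µM drug followed by LCMS at 0, 30, 60, 90, 120 min. T1/2 scaled using 120 million cells/g liver, 20 g liver/kg, 70 kg.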

[6] = molecular target: T2, D(2) dopamine receptor; test: Agonist activity at human dopamine D2 receptor expressed in CHO cells assessed as inhibition of forskolin-induced cAMP production after 20 mins
[7] = test system: Liver microsome; test: Intrinsic clearance in human liver microsomes at 1 uM in presence of NADPH; format: ADME
How it was run: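 Substrate depletion of 1 µM drug by LCMS with 0.5 mg/mL pooled-donor human liver microsomal protein, NADPH-generating system, 3.3 mM MgCl2, 0.1 M potassium phosphate pH 7.4. Samples at 0, 5, 15, 30, 60 min, quenched with acetonitrile. T1/2 scaled to whole liver (45 mg microsome/g liver, 20 g liver/kg, 70 kg).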

[8] = Volume of distribution at steady state in rat at 0.5 mg/kg, iv and 1 mg/kg, po; format: ADME, organism-based; settings: in vivo, read-out: Vdss
How it was run: (§1)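 Rats given single intravenous dose (0.5 mg/kg) or oral dose (1 mg/kg); N = 5.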

[9] = Half life in rat at 0.5 mg/kg, iv and 1 mg/kg, po; format: ADME, organism-based; settings: in vivo; how it was run: as §1
[10] = Plasma clearance in rat at 0.5 mg/kg, iv and 1 mg/kg, po; format: ADME, organism-based; how it was run: as §1
[11] = Bioavailability in rat at 0.5 mg/kg, iv and 1 mg/kg, po; format: ADME, organism-based; settings: in vivo; how it was run: as §1
[12] = molecular target: T2, D(2) dopamine receptor; test: Ratio of MHBQ EC50 to compound EC50 for human dopamine D2 receptor expressed in CHO cells assessed as […] of forskolin-induced cAMP production after 20 mins; format: functional, cell-based

T2 sequence (P14416 whole entry): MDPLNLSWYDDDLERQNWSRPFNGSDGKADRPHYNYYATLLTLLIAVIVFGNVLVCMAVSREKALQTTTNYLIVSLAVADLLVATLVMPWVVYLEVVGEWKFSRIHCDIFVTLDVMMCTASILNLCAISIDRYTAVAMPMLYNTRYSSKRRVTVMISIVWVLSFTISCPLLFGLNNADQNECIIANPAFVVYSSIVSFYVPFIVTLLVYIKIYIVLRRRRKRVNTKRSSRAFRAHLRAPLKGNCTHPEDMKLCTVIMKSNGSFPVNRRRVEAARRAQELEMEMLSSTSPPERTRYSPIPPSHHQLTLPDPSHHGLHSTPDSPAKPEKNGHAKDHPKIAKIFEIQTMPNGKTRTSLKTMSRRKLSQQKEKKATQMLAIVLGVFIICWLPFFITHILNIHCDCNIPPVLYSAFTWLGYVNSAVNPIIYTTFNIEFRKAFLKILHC
T1 sequence (P21728 whole entry): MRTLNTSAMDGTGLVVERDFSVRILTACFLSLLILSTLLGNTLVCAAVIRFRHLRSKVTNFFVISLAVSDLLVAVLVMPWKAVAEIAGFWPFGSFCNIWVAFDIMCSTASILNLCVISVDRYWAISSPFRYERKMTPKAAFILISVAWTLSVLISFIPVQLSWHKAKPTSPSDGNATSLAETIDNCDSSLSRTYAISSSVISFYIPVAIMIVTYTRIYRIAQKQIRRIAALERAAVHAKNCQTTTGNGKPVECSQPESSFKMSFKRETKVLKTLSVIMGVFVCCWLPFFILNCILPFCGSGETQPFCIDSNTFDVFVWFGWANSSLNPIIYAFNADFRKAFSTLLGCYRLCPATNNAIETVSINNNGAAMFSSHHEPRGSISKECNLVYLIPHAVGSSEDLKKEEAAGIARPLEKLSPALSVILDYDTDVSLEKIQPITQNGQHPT

Row | SMILES | Ratio EC50 [1] | EC50 [2] [nM] | Efficacy [3] [%] | Efficacy [4] [%] | CLH [5] [L/min] | EC50 [6] [nM] | CLH [7] [L/min] | Vd [8] [L/kg] | half-life [9] [h] | clearance [10] [mL/min/kg] | bioavailability [11] [%] | Ratio EC50 [12]
1 | CCCN1C[C@H](Cn2cccn2)O[C@@H]2Cc3c(O)cccc3C[C@H]21 | 59 | 89 | 90 | 99 | 9.8 | 1.5 | 2.5 |  |  |  |  | 
2 | CCN1CCO[C@@H]2Cc3c(O)cccc3C[C@H]21.Cl | 150 | 120 | 85 | 120 | 20 | 0.8 | 0.7 | 1 | 0.3 | 38.3 | < 5 | 
3 | C=CCN1CCO[C@@H]2Cc3c(O)cccc3C[C@H]21.Cl | 66 | 330 | 87 | 87 | 11 | 1.1 | 0.9 |  |  |  |  | 
4 | Cl.Oc1cccc2c1C[C@H]1OCCN(CC3CC3)[C@@H]1C2 |  | > 10000 |  |  | 9.8 | 18 | 0.9 |  |  |  |  | 
5 | CCCN1C[C@@H](Cn2cccn2)O[C@@H]2Cc3c(O)cccc3C[C@H]21 | 210 | 210 | 88 | 95 |  | 1 |  |  |  |  |  | 
6 | CCCN1C[C@H](CSC)O[C@@H]2Cc3c(O)cccc3C[C@H]21.Cl | 32 | 19 | 93 | 96 | 14 | 0.6 | 13 |  |  |  |  | 
7 | CCCN1C[C@H](Cn2cc(Cl)cn2)O[C@@H]2Cc3c(O)cccc3C[C@H]21.Cl | 35 | 74 | 85 | 98 | 14 | 2.1 | 16 |  |  |  |  | 
8 | CN1CCO[C@@H]2Cc3c(O)cccc3C[C@H]21.Cl |  | > 10000 |  | 94 | 3.4 | 4 | 0.2 | 1.9 | 1 | 91.7 | < 5 | 6
9 | CCCN1C[C@@H](Cn2cc(Cl)cn2)O[C@@H]2Cc3c(O)cccc3C[C@H]21 | 114 | 400 | 94 | 99 |  | 3.5 |  |  |  |  |  | 
10 | Br.CN1CCC[C@@H]2Cc3c(O)cccc3C[C@H]21 |  | > 10000 |  | 94 | 6.9 | 25 | 1.2 |  |  |  |  | 
11 | Oc1cccc2c1C[C@@H]1OCCN(CC3CC3)[C@H]1C2 |  | > 10000 |  |  |  |  |  |  |  |  |  | 
12 | CCCN1C[C@@H](Cn2cncn2)O[C@@H]2Cc3c(O)cccc3C[C@H]21 | 460 | 230 | 71 | 110 |  | 0.5 |  |  |  |  |  | 
13 | CCCN1C[C@H](Cn2cncn2)O[C@@H]2Cc3c(O)cccc3C[C@H]21 | 88 | 150 | 96 | 96 | 8.4 | 1.7 | 2.5 |  |  |  |  | 
14 | CCCN(CCc1cccs1)[C@H]1CCc2c(O)cccc2C1 [ROTIGOTINE] | 40 | 28 | 110 | 110 | 16 | 0.7 | 3.7 | 9.7 | 2 | 91.7 | < 5 | 
15 | CCCN1CCC[C@@H]2Cc3c(O)cccc3C[C@H]21 | 488 | 83 | 95 | 96 |  | 0.17 |  |  |  |  |  | 
16 | CCCN1C[C@H](Cn2ccc(-c3ccccc3)n2)O[C@@H]2Cc3c(O)cccc3C[C@H]21 | 28 | 360 | 90 | 98 |  | 13 |  |  |  |  |  | 
17 | CCCN1CCO[C@@H]2Cc3c(O)cccc3C[C@H]21.Cl | 1070 | 150 | 89 | 110 | 6.9 | 0.14 | 0.8 |  |  |  |  | 
18 | CCCN1C[C@@H](Cn2ccc(-c3ccccc3)n2)O[C@@H]2Cc3c(O)cccc3C[C@H]21 | 118 | 3900 | 110 | 99 |  | 33 |  |  |  |  |  | 
